From ChEMBL document CHEMBL1136119, “Novel IKK inhibitors: beta-carbolines” (Bioorg Med Chem Lett, 2003) come the findings set out here.

Molecules are shown by their SMILES.

Assay [1] addresses Casein kinase II (Homo sapiens, UniProt P19784+P67870+P68400). The assay can be described thus: Inhibitory activity against CKII kinase. Type of assay: protein-complex assay.
Assay [2] deals with T1, Inhibitor of nuclear factor kappa-B kinase subunit beta (Homo sapiens, UniProt O14920).
T1 sequence (O14920 whole entry): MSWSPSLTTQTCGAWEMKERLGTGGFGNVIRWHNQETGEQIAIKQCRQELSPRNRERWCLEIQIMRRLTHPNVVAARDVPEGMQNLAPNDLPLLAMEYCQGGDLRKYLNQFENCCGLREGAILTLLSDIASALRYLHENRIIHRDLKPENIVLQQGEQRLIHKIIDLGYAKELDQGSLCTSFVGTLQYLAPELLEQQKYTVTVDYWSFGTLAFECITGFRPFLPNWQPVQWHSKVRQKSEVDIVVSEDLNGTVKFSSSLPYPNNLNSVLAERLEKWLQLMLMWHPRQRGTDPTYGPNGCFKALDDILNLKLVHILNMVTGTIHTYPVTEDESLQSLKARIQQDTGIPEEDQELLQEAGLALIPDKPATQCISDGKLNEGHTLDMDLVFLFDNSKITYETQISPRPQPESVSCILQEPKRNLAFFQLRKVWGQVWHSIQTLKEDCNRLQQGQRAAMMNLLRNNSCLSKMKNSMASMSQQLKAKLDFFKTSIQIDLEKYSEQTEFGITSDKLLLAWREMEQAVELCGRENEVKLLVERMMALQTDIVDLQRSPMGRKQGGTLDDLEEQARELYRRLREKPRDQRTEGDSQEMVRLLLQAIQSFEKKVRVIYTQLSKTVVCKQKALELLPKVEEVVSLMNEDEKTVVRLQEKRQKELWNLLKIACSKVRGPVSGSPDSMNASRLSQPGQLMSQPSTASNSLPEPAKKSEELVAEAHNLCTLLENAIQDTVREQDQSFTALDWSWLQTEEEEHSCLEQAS
As to the kind of experiment: Inhibitory activity against IkappaB kinase(IKK) isolated from HeLa cells activated with recombinant […] in an ELISA phosphorylation assay. Type of assay: cell-free. For orientation: ELISA stands for enzyme-linked immunosorbent assay.

In assay [3] the target is Protein kinase C (PKC). As to the kind of experiment: Inhibitory activity against protein kinase C. The assay is classed as protein assay.
The target of assay [4] is T2, cAMP-dependent protein kinase (PKA) (Homo sapiens, UniProt P22694+P17612+P22612). As to the kind of experiment: Inhibitory activity against protein kinase A. Type of assay: protein assay.
Assay [5] addresses Casein kinase II (Homo sapiens) (UniProt P67870+P68400+P19784). The assay can be described thus: Inhibition of the casein kinase CKII at 25 uM. The assay is classed as protein-complex assay.
Assay [6] deals with HeLa. As to the kind of experiment: Inhibition of IkappaB kinase(IKK) from HeLa cells activated by recombinant MEKK1 in ELISA at 25 uM. Type of assay: cell-based. Particulars: Homo sapiens.
Assay [7] has as its target Protein kinase C (PKC) (Homo sapiens) (UniProt O94806+P41743+P17252+P05129+Q05655+P05771+Q05513+Q02156+P24723+Q15139+Q04759). As to the kind of experiment: Inhibition of Protein kinase C at 25 uM. Type of assay: protein assay.
The target of assay [8] is T2, cAMP-dependent protein kinase (PKA). The assay can be described thus: Inhibition of Protein kinase A at 25 uM. Type of assay: protein assay.
The target in assay [9] is NF-kappa-B essential modulator (Homo sapiens, UniProt Q9Y6K9). As to the kind of experiment: Inhibition of GST-IkB phosphorylation by TNF-alpha stimulated HeLa cell lysate (IP-IKKgamma). Type of assay: functional, cell-free. The method, boiled down: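 Endogenous IKK complex immunoprecipitated with anti-IKKγ antibody from HeLa cells stimulated with TNF-α (20 ng/mL, 5 min) and lysed in NP-40 IP buffer; beads preincubated with varying inhibitor concentrations 30 min at 30 °C; reaction started with bacterially expressed GST-IκB[5-55] plus MgATP with [γ-32P]ATP, 30 min at 30 °C; phosphorylated substrate quantified by SDS-PAGE and phosphorimaging; IC50.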

Assay [10] relates to Mus musculus. As to the kind of experiment: Systemic level of TNF-alpha after oral administration in mice. The assay is classed as functional. The method, boiled down:
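Female BALB/c mice given compound orally (50 mg/kg, 5 mL/kg), followed by intraperitoneal E. coli LPS (serotype 0127:B8); blood taken by cardiac puncture into heparin after CO2 euthanasia, spun at 4 °C, and plasma TNF-α measured relative to vehicle-treated controls.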

Sequence of Casein kinase II (P67870 whole entry): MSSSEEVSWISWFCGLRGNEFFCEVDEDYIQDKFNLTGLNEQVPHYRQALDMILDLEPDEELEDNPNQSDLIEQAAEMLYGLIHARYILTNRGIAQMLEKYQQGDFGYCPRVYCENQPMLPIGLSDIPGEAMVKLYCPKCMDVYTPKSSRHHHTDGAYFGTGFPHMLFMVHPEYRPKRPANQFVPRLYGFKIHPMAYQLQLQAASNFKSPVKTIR
Sequence of Casein kinase II (P68400 whole entry): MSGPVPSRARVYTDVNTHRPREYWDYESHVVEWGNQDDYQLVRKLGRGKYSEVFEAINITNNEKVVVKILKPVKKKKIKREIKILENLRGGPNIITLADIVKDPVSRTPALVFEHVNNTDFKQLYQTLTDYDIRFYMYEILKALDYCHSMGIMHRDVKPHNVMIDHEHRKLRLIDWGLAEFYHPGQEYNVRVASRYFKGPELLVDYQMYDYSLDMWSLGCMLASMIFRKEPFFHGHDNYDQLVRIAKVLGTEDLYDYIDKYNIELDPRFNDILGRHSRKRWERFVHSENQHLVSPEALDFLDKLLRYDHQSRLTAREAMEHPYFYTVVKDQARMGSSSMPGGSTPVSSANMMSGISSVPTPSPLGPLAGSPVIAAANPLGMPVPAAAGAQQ
Sequence of Casein kinase II (P19784 whole entry): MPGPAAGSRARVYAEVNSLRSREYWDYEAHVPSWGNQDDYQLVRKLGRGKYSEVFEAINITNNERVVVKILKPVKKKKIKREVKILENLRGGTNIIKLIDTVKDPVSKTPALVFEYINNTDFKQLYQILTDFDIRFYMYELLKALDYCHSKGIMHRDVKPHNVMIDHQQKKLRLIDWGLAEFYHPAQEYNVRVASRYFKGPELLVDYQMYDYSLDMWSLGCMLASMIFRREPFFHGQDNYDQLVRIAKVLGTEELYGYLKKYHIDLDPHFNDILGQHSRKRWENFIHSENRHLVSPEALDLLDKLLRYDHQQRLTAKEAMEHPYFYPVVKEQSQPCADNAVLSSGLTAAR
Sequence of NF-kappa-B essential modulator (Q9Y6K9 whole entry): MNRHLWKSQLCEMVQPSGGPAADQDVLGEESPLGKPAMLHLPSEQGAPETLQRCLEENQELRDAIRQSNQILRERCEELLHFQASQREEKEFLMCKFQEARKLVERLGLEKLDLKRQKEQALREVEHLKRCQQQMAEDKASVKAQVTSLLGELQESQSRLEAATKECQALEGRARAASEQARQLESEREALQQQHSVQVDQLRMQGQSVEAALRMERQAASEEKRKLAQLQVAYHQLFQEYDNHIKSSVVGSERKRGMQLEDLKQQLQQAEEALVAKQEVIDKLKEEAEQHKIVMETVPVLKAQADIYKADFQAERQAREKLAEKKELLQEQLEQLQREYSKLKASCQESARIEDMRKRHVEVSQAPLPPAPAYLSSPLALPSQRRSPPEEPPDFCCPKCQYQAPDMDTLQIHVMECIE

A word on the IC50: it is the concentration needed to halve the response being measured. Regarding `O=C(Nc1cc(Cl)cc2c1[nH]c1cnccc12)c1ccccc1`, the IC50 in [1] is greater than 25 µM; in [2], 0.7 µM; in [3], greater than 25 µM; in [4], greater than 25 µM.
For the molecule `CCOc1c(Cl)cc2c3cc[nH]cc-3nc2c1Cl`, the IC50 in [1] is greater than 25 µM; in assay [2], 0.14 µM; in assay [3], greater than 25 µM; in [4], greater than 25 µM.
Turning to `O=C(Oc1c(Cl)cc2c3cc[nH]cc-3nc2c1Cl)N1CCOCC1`, in [2], the IC50 was 3.2 µM.
As to `COc1ccc2[nH]c3cnccc3c2c1`, the IC50 was greater than 25 µM in assay [1], 4 µM in assay [2], greater than 25 µM in [3] and greater than 25 µM in [4].
`CS(=O)(=O)Nc1cc(Cl)cc2c3cc[nH]cc-3nc12`: the IC50 in assay [1] was greater than 25 µM; in assay [2] it was 8.3 µM; in assay [3], greater than 25 µM; in assay [4], greater than 25 µM.
As to `Clc1cc2c3cc[nH]cc-3nc2c(Cl)c1OCC1CCCCC1`, the IC50 in assay [1] was greater than 25 µM; in assay [2], 3 µM; in [3], greater than 25 µM; in assay [4], greater than 25 µM.
Turning to `Clc1ccc2[nH]c3cnccc3c2c1`, the IC50 was greater than 25 µM in assay [1], 0.6 µM in assay [2], greater than 25 µM in assay [3] and greater than 25 µM in assay [4].
`Oc1c(Cl)cc2c3cc[nH]cc-3nc2c1Cl`: the IC50 in assay [1] was greater than 25 µM; in assay [2] it was 11 µM; in assay [3], greater than 25 µM; in assay [4], greater than 25 µM.
Turning to `Clc1cc(NCc2ccccc2)c2[nH]c3cnccc3c2c1`, the IC50 was greater than 25 µM in [1], greater than 20 µM in assay [2], greater than 25 µM in [3] and greater than 25 µM in [4].
As to `COc1ccccc1C(=O)Nc1cc(Cl)cc2c1[nH]c1cnccc12`, the IC50 was greater than 25 µM in assay [1], greater than 20 µM in assay [2], greater than 25 µM in assay [3] and greater than 25 µM in [4].
`O=[N+]([O-])c1cc(Cl)cc2c3cc[nH]cc-3nc12`: the IC50 in [1] was greater than 25 µM; in assay [2], 4 µM; in assay [3], greater than 25 µM; in assay [4] it was greater than 25 µM.
For the molecule `O=C(CCCO)Nc1cc(Cl)cc2c3cc[nH]cc-3nc12`, the IC50 is greater than 25 µM in assay [1], greater than 20 µM in assay [2], greater than 25 µM in assay [3] and greater than 25 µM in assay [4].
For the molecule `Fc1ccc2[nH]c3cnccc3c2c1`, the IC50 in assay [1] is greater than 25 µM; in [2], 2 µM; in assay [3], greater than 25 µM; in [4] it was greater than 25 µM.
Regarding `O=C(Nc1cc(Cl)cc2c1[nH]c1cnccc12)c1ccncc1`, the concentration for half-maximal inhibition (IC50) was greater than 25 µM in [1], 0.3 µM in assay [2], greater than 25 µM in [3] and greater than 25 µM in [4].
For `Brc1ccc2[nH]c3cnccc3c2c1`, the IC50 in assay [1] was greater than 25 µM; in [2], 0.6 µM; in [3], greater than 25 µM; in assay [4] it was greater than 25 µM.
By inhibition is commonly meant the percentage by which the read-out fell short of the control. As to `COc1ccc2[nH]c3cnccc3c2c1Br`, the concentration for half-maximal inhibition (IC50) in assay [1] came out at 2 µM; in assay [2], 1 µM; in assay [3] it was 15 µM. The inhibition was 75% in assay [5], 90% in [6], 65% in assay [7] and 10% in assay [8].
On to `Clc1cc2c([nH]c3cnccc32)c(Cl)c1OCC1CC1`, for which the half-inhibitory concentration (IC50) in assay [1] is greater than 25 µM; in [2], 0.08 µM; in assay [3] it was greater than 25 µM; in assay [4], greater than 25 µM.
As for `Clc1cc(Cl)c2[nH]c3cnccc3c2c1`, the IC50 in assay [1] was greater than 25 µM; in assay [2] it was 0.2 µM; in assay [3], greater than 25 µM; in assay [4], greater than 25 µM.
For the molecule `N#Cc1ccc2[nH]c3cnccc3c2c1`, the IC50 in [2] turned out to be 1.1 µM.
Take `O=C(Cc1ccccn1)Nc1cc(Cl)cc2c1[nH]c1cnccc12`: the IC50 in assay [1] is greater than 25 µM; in [2] it was 3 µM; in assay [3], greater than 25 µM; in assay [4] it was greater than 25 µM.
`CC(=O)Nc1cc(Cl)cc2c3cc[nH]cc-3nc12`: the half-inhibitory concentration (IC50) in assay [1] was greater than 25 µM; in assay [2], 0.6 µM; in [3] it was greater than 25 µM; in [4] it was greater than 25 µM.
On to `O=C(Nc1cc(Cl)cc2c1[nH]c1cnccc12)c1ccccn1`, for which the IC50 in assay [1] was greater than 25 µM; in assay [2], 1 µM; in assay [3], greater than 25 µM; in [4], greater than 25 µM.
In the case of `COc1c(Cl)cc2c3cc[nH]cc-3nc2c1Cl`, the IC50 was greater than 25 µM in [1], 0.17 µM in assay [2], greater than 25 µM in [3] and greater than 25 µM in [4].
Regarding `O=S(=O)(Nc1cc(Cl)cc2c1[nH]c1cnccc12)c1ccccc1`, the half-inhibitory concentration (IC50) is greater than 25 µM in [1], greater than 20 µM in [2], greater than 25 µM in assay [3] and greater than 25 µM in [4].
`c1ccc2c(c1)[nH]c1cnccc12` [NORHARMANE]: the IC50 in assay [1] is greater than 25 µM; in assay [2], 15 µM; in assay [3], greater than 25 µM; in assay [4], greater than 25 µM.
With `CNc1cc(Cl)cc2c3cc[nH]cc-3nc12`, the IC50 in assay [2] is 1.8 µM.
On the same count and under the same terms, the same measure for `FC(F)(F)c1ccc2[nH]c3cnccc3c2c1`: 1.1 µM; for `CN(C)c1cc(Cl)cc2c3cc[nH]cc-3nc12`: 1.8 µM.
`COc1ccc(C(=O)Nc2cc(Cl)cc3c2[nH]c2cnccc23)cc1`: the IC50 in assay [1] was greater than 25 µM; in assay [2], 1.3 µM; in assay [3], greater than 25 µM; in assay [4], greater than 25 µM.
In the case of `COC(=O)Nc1cc(Cl)cc2c3cc[nH]cc-3nc12`, the IC50 in assay [1] was greater than 25 µM; in [2] it was 0.7 µM; in [3] it was greater than 25 µM; in [4], greater than 25 µM.
For the molecule `Nc1cc(Cl)cc2c3cc[nH]cc-3nc12`, the IC50 in [2] is 1.3 µM.
As for `COc1cccc(C(=O)Nc2cc(Cl)cc3c2[nH]c2cnccc23)c1`, the IC50 is greater than 25 µM in assay [1], 0.6 µM in [2], greater than 25 µM in assay [3] and greater than 25 µM in assay [4].
`O=C(Nc1cc(Cl)cc2c1[nH]c1cnccc12)N1CCOCC1`: the concentration for half-maximal inhibition (IC50) in assay [1] was greater than 25 µM; in assay [2], greater than 20 µM; in assay [3], greater than 25 µM; in assay [4] it was greater than 25 µM.
Consider `CNC(=O)Nc1cc(Cl)cc2c3cc[nH]cc-3nc12`, for which the IC50 in assay [1] was greater than 25 µM; in [2] it was greater than 20 µM; in assay [3] it was greater than 25 µM; in assay [4], greater than 25 µM.
Usually EC50 stands for the concentration giving half of the maximal effect. On to `O=C(Nc1cc(Cl)cc2c1[nH]c1cnccc12)c1cccnc1`, for which the IC50 in assay [1] is greater than 25 µM; in assay [2], 0.1 µM; in assay [3], greater than 25 µM; in assay [4], greater than 25 µM. Also, in [9], the EC50 is 0.15 µM. Moreover, the Reduction in [10] worked out at 60%.
